A short description of series [1]: Bioavailability in iv dosed Beagle dog. As to conditions: in vivo.
In series [2] the test system is Human immunodeficiency virus 1. The series is described as follows: Antiviral activity against HIV1 3B infected in human MT2 cells assessed as inhibition of virus-induced cytopathic effect after 5 days by XTT assay. The format is functional, organism-based. For orientation: Protection from cytopathic effect is a common read-out in antiviral testing.
Series [3] can be described thus: Hydrolytic stability assessed as compound degradation per ug of protein at 10 uM after 90 mins by scintillation counting in presence of human recombinant cathepsin A. The settings on record: 1.5 h.
The test system of series [4] is PBMC. The series is described as follows: Metabolic stability in cathepsin A-overexpressing human PBMC assessed as compound degradation per ug of protein at 10 uM after 120 mins by scintillation counting. As to conditions: 2 h, 30 µM.
Series [5] in a line: Half life in dog hepatocytes at 2 uM by LC/MS/MS analysis. As to conditions: t1/2.
Series [6] can be described thus: Half life in dog intestine S9 fraction at 2 uM by LC/MS/MS analysis. As to conditions: intestine S9 fraction, t1/2.
Series [7] addresses Human immunodeficiency virus type 1 reverse transcriptase (Human immunodeficiency virus 1, UniProt Q72547). The series is described as follows: Inhibition of HIV1 reverse transcriptase.
Series [8] concerns the target T1, DNA polymerase subunit gamma-1 (Homo sapiens) (UniProt P54098).
T1 sequence (whole entry): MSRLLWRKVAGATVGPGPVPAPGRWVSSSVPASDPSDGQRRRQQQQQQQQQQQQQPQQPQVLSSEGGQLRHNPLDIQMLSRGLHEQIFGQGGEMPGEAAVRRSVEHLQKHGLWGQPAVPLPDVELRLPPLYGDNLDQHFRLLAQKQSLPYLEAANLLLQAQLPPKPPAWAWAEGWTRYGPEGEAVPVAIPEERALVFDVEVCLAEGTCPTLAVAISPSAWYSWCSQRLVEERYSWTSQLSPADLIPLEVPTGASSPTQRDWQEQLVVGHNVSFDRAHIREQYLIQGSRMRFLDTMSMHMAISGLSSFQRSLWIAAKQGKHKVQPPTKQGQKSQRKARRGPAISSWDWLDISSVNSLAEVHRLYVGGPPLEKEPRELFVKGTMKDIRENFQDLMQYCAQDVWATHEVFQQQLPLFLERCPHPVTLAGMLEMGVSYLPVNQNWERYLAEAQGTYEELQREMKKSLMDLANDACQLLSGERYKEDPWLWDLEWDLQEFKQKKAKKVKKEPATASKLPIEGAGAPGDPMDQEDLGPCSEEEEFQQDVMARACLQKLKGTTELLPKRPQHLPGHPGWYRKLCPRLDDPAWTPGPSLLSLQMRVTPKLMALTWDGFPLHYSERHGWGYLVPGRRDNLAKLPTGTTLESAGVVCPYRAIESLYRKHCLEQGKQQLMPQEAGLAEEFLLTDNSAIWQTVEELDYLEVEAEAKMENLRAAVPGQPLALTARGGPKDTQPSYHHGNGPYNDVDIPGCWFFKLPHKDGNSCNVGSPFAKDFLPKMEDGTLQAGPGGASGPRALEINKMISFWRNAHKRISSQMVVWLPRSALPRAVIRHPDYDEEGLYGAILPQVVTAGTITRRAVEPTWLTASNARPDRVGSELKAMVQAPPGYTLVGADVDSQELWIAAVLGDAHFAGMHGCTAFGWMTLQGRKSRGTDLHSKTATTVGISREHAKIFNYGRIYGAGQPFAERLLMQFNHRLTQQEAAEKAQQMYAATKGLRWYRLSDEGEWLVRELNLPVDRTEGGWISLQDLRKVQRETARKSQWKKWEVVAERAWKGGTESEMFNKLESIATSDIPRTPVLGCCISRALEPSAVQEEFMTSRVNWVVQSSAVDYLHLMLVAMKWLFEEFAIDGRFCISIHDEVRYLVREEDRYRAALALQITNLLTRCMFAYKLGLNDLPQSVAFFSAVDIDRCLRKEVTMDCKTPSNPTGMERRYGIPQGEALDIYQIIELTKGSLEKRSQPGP
The series is described as follows: Inhibition of human recombinant DNA polymerase gamma by scintillation counting.

The nature of series [9]: Selectivity for inhibition of HIV wild type reverse transcriptase over inhibition of human recombinant DNA polymerase gamma.
In series [10] the test system is PBMC. The series is described as follows: Drug metabolism in Beagle dog PBMC assessed as 5-[(6-Amino-purin-9-yl)-4-fluoro-2,5-dihydro-furan-2-yloxymethyl] phosphonic acid diphosphate level after 5 hrs. Type of series: ADME, cell-based, Canis lupus familiaris. Put shortly: (§1)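 Beagle dogs were given a single oral dose of 3 mg/kg. The prodrug was followed in plasma. The parent diacid and its active diphosphate metabolite were followed inside isolated PBMCs over time after dosing. Plasma half-life and PBMC-to-plasma levels were derived from these time-course profiles.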

Series [11] is described as follows: Cytotoxicity against human MT2 cells after 5 days by XTT assay. (In general: Formazan colour is commonly taken as a measure of viable cells.)
Series [12] is described as follows: Drug metabolism in Beagle dog assessed as ratio of GS-9148 level in PBMC to plasma at 3 mg/kg, po up to 20 mins. The format is ADME, organism-based, Canis lupus familiaris. More on the design: dose 3 mg/kg, route oral. The settings on record: in vivo, 2 h, in the assay text read “up to 2 hrs” for “up to 20 mins”. In short, it runs like this:
as §1

Series [13] is described as follows: Cytotoxicity against human HepG2 cells assessed as inhibition of mitochondrial DNA replication after 14 days. As to conditions: read-out: MTC50.

SMILES strings stand for the structures.

The bioavailability is dose-corrected exposure relative to a reference, in per cent. Higher therefore signals good availability. Usually EC50 stands for the concentration at which the effect is half-maximal. One may read the half-life as the time needed for the level to fall by half in the phase considered. Read a low half-life as fast loss. In [1], `C[C@H](NP(=O)(CO[C@@H]1C=C(F)[C@H](n2cnc3c(N)ncnc32)O1)Oc1ccccc1)C(=O)OC1CCC1.Cl.Cl` (some centres undefined) showed a bioavailability of 18%. In series [2] (mt2), the EC50 turned out to be 0.021 µM. Besides, the Activity in series [3] was determined as 23997 pmol/min; in the series with PBMC [4] it was 19 pmol/min. Besides, the half-life at 2 µM in series [5] was 52 min; in series [6], 3.9 min.

The IC50 is the point on the concentration scale where inhibition reaches its midpoint. Low readings indicate greater potency, high ones weaker potency. The molecule `Nc1ncnc2c1ncn2[C@@H]1O[C@H](OCP(=O)(O)OP(=O)(O)OP(=O)(O)O)C=C1F` displayed an IC50 in series [7] of 1.9 µM. The Activity in series [8] is 100 µM; in the series with PBMC [10], more than 9 µM. Further, the fold change (FC) in [9] is more than 130.

Take `Nc1ncnc2c1ncn2[C@@H]1O[C@H](OCP(=O)(O)O)C=C1F` [GS-9148]: the CC50 at 120 h in [11] was more than 100 µM. The Ratio in series [12] worked out at 10. Besides, the EC50 in series [2] (Human immunodeficiency virus 1, 3B, MT2, 120 h) was 10.6 µM. Further, in [13], the CC50 at 336 h is more than 300 µM.

The record behind these values is ChEMBL document CHEMBL1157759, “Discovery of GS-9131: Design, synthesis and optimization of amidate prodrugs of the novel nucleoside phosphonate HIV reverse transcriptase (RT) inhibitor GS-9148” (Bioorg Med Chem, 2010).
